Reference: ChEMBL document CHEMBL1667806, “Synthesis and evaluation of anti-tubercular activity of new dithiocarbamate sugar derivatives” (2011)
In brackets after ≈: the same amount, converted by molar mass.

Experiments:
[1] = system: Mycobacterium tuberculosis; assay: Antimycobacterial activity against Mycobacterium tuberculosis H37Rv; type: functional
[2] = microbe, parasite or virus in culture; type: functional, Mycobacterium bovis BCG str. Tokyo 172; conditions: Mycobacterium tuberculosis variant bovis BCG
[3] = microbe, parasite or virus in culture; type: functional, Mycobacterium avium subsp. hominissuis; conditions: Mycobacterium avium, 104
Mycobacterium avium = assay: microbe, parasite or virus in culture; type: functional, Mycobacterium avium subsp. avium ATCC 25291; conditions: ATCC 2529
Staphylococcus aureus [4] = assay: Antimicrobial activity against Staphylococcus aureus; type: functional
Staphylococcus aureus [5] = assay: microbe, parasite or virus in culture; type: functional; conditions: 873
Escherichia coli [6] = assay: Antimicrobial activity against Escherichia coli DH5alpha; type: functional; conditions: DH5[alpha]
Staphylococcus aureus [7] = assay: Antimicrobial activity against drug-sensitive Staphylococcus aureus 209PJC-1; type: functional
Staphylococcus aureus [8] = assay: Antimicrobial activity against drug-sensitive Staphylococcus aureus RN4220; type: functional
Staphylococcus aureus [9] = assay: Antimicrobial activity against methicillin-resistant Staphylococcus aureus MF490; type: functional
Enterococcus faecalis [10] = assay: Antimicrobial activity against AGs-resistant Enterococcus faecalis ATCC 19433; type: functional
Enterococcus faecalis [11] = assay: Antimicrobial activity against AGs-resistant Enterococcus faecalis ATCC 19434; type: functional
Escherichia coli [12] = assay: Antimicrobial activity against drug-sensitive Escherichia coli JM109; type: functional
Klebsiella pneumoniae = assay: Antibacterial activity against […] Klebsiella pneumoniae ATCC BAA-1705; type: functional
Pseudomonas aeruginosa = assay: Antibacterial activity against drug-sensitive Pseudomonas aeruginosa PAO1; type: functional
[13] = system: Mycobacterium tuberculosis; assay: Antimycobacterial activity against drug-sensitive Mycobacterium tuberculosis isolate 1; type: functional
[14] = system: Mycobacterium tuberculosis; assay: Antimycobacterial activity against drug-sensitive Mycobacterium tuberculosis isolate 2; type: functional
How it was run: (§1)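 MIC by broth dilution in Middlebrook 7H9 broth supplemented with albumin, dextrose and catalase.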

[15] = system: Mycobacterium tuberculosis; assay: Antimycobacterial activity against drug-sensitive Mycobacterium tuberculosis isolate 3; type: functional; how it was run: as §1
[16] = system: Mycobacterium tuberculosis; assay: Antimycobacterial activity against drug-sensitive Mycobacterium tuberculosis isolate 4; type: functional; how it was run: as §1
[17] = system: Mycobacterium tuberculosis; assay: Antimycobacterial activity against drug-sensitive Mycobacterium tuberculosis isolate 5; type: functional; how it was run: as §1
[18] = system: Mycobacterium tuberculosis; assay: Antimycobacterial activity against drug-sensitive Mycobacterium tuberculosis isolate 6; type: functional; how it was run: as §1
[19] = system: Mycobacterium tuberculosis; assay: Antimycobacterial activity against drug-sensitive Mycobacterium tuberculosis isolate 7; type: functional; how it was run: as §1
[20] = system: Mycobacterium tuberculosis; assay: Antimycobacterial activity against drug-sensitive Mycobacterium tuberculosis isolate 8; type: functional; how it was run: as §1
[21] = system: Mycobacterium tuberculosis; assay: Antimycobacterial activity against drug-sensitive Mycobacterium tuberculosis isolate 9; type: functional; how it was run: as §1
[22] = system: Mycobacterium tuberculosis; assay: Antimycobacterial activity against drug-sensitive Mycobacterium tuberculosis isolate 10; type: functional; how it was run: as §1
[23] = system: Mycobacterium tuberculosis; assay: Antimycobacterial activity against drug-sensitive Mycobacterium tuberculosis isolate 11; type: functional; how it was run: as §1
[24] = system: Mycobacterium tuberculosis; assay: Antimycobacterial activity against drug-sensitive Mycobacterium tuberculosis isolate 12; type: functional; how it was run: as §1
[25] = system: Mycobacterium tuberculosis; assay: Antimycobacterial activity against drug-sensitive Mycobacterium tuberculosis isolate 13; type: functional; how it was run: as §1
[26] = system: Mycobacterium tuberculosis; assay: Antimycobacterial activity against drug-sensitive Mycobacterium tuberculosis isolate 14; type: functional; how it was run: as §1
[27] = system: Mycobacterium tuberculosis; assay: Antimycobacterial activity against drug-sensitive Mycobacterium tuberculosis isolate 15; type: functional; how it was run: as §1
[28] = system: Mycobacterium tuberculosis; assay: Antimycobacterial activity against drug-sensitive Mycobacterium tuberculosis isolate 16; type: functional; how it was run: as §1
[29] = system: Mycobacterium tuberculosis; assay: Antimycobacterial activity against drug-sensitive Mycobacterium tuberculosis isolate 17; type: functional; how it was run: as §1
[30] = system: Mycobacterium tuberculosis; assay: Antimycobacterial activity against drug-sensitive Mycobacterium tuberculosis isolate 18; type: functional; how it was run: as §1
[31] = system: Mycobacterium tuberculosis; assay: Antimycobacterial activity against drug-sensitive Mycobacterium tuberculosis isolate 19; type: functional; how it was run: as §1
[32] = system: Mycobacterium tuberculosis; assay: Antimycobacterial activity against drug-sensitive Mycobacterium tuberculosis isolate 20; type: functional; how it was run: as §1

`CC(=O)N[C@@H]1[C@@H](O)[C@H](O)[C@@H](CO)O[C@H]1SC(=S)N1CCCC1` gave an MIC [1] of 6.25 µg/mL (≈ 17.8 µM), an MIC [2] of 12.5 µg/mL (≈ 35.7 µM) and an MIC [3] of 100 µg/mL (≈ 285 µM). For the same molecule, the MIC (Mycobacterium avium) was 50 µg/mL (≈ 143 µM), the MIC (Staphylococcus aureus [4]) was > 100 µg/mL and the MIC (Staphylococcus aureus [5]) was > 100 µg/mL. The MIC (Escherichia coli [6]) was > 100 µg/mL, the MIC (Staphylococcus aureus [7]) was > 128 µg/mL and the MIC (Staphylococcus aureus [8]) was > 128 µg/mL. For the same molecule, the MIC (Staphylococcus aureus [9]) was > 128 µg/mL, the MIC (Enterococcus faecalis [10]) was > 128 µg/mL and the MIC (Enterococcus faecalis [11]) was > 128 µg/mL. For the same molecule, the MIC (Escherichia coli [12]) was > 128 µg/mL, the MIC (Klebsiella pneumoniae) was > 128 µg/mL and the MIC (Pseudomonas aeruginosa) was > 128 µg/mL. It also gave an MIC [13] of 6.25 µg/mL (≈ 17.8 µM), an MIC [14] of 6.25 µg/mL (≈ 17.8 µM) and an MIC [15] of 6.25 µg/mL (≈ 17.8 µM). It also gave an MIC [16] of 6.25 µg/mL (≈ 17.8 µM), an MIC [17] of 6.25 µg/mL (≈ 17.8 µM) and an MIC [18] of 6.25 µg/mL (≈ 17.8 µM). It also gave an MIC [19] of 12.5 µg/mL (≈ 35.7 µM), an MIC [20] of 12.5 µg/mL (≈ 35.7 µM) and an MIC [21] of 6.25 µg/mL (≈ 17.8 µM). It also gave an MIC [22] of 6.25 µg/mL (≈ 17.8 µM), an MIC [23] of 6.25 µg/mL (≈ 17.8 µM) and an MIC [24] of 6.25 µg/mL (≈ 17.8 µM). It also gave an MIC [25] of 12.5 µg/mL (≈ 35.7 µM), an MIC [26] of 6.25 µg/mL (≈ 17.8 µM) and an MIC [27] of 6.25 µg/mL (≈ 17.8 µM). For the same molecule, the MIC [28] was 6.25 µg/mL (≈ 17.8 µM), the MIC [29] was 6.25 µg/mL (≈ 17.8 µM) and the MIC [30] was 6.25 µg/mL (≈ 17.8 µM). It also gave an MIC [31] of 6.25 µg/mL (≈ 17.8 µM) and an MIC [32] of 12.5 µg/mL (≈ 35.7 µM).
`C[C@@H](O)[C@H]1C(=O)N2C(C(=O)O)=C(SCCNC=N)C[C@H]12` [IMIPENEM ANHYDROUS] gave an MIC [1] of 3.13 µg/mL (≈ 10.5 µM), an MIC [2] of 3.13 µg/mL (≈ 10.5 µM) and an MIC (Staphylococcus aureus [4]) of 0.1 µg/mL (≈ 0.334 µM). The MIC (Staphylococcus aureus [5]) was 0.1 µg/mL (≈ 0.334 µM) and the MIC (Escherichia coli [6]) was 0.1 µg/mL (≈ 0.334 µM).
Molecule `O=C(O)c1cn(C2CC2)c2cc(N3CCNCC3)c(F)cc2c1=O` [CIPROFLOXACIN] has an MIC [1] of 0.39 µg/mL (≈ 1.18 µM), an MIC [2] of 0.1 µg/mL (≈ 0.302 µM) and an MIC [3] of 0.39 µg/mL (≈ 1.18 µM). The MIC (Mycobacterium avium) was 1.56 µg/mL (≈ 4.71 µM) and the MIC (Staphylococcus aureus [4]) was 0.2 µg/mL (≈ 0.604 µM).
`CC[C@@H](CO)NCCN[C@@H](CC)CO` [ETHAMBUTOL] gave an MIC [1] of 2.5 µg/mL (≈ 12.2 µM), an MIC [2] of 1.5 µg/mL (≈ 7.34 µM) and an MIC [3] of 1.6 µg/mL (≈ 7.83 µM). The MIC (Mycobacterium avium) was 1.6 µg/mL (≈ 7.83 µM), the MIC (Staphylococcus aureus [4]) was > 100 µg/mL and the MIC (Staphylococcus aureus [5]) was > 100 µg/mL. The MIC (Escherichia coli [6]) was > 100 µg/mL.
With `CCCCCCCCCCCCCCCCCC(=O)N[C@@H]1[C@@H](O)[C@H](O)[C@@H](CO)O[C@H]1SC(=S)N(C)C` the MIC [1] was 100 µg/mL (≈ 182 µM).
With `CC(=O)N[C@@H]1[C@@H](O)[C@H](O)[C@@H](CO)O[C@H]1O` [N-ACETYLGLUCOSAMINE] the MIC [1] was > 100 µg/mL, the MIC [2] was > 100 µg/mL and the MIC [3] was > 100 µg/mL. For the same molecule, the MIC (Mycobacterium avium) was > 100 µg/mL, the MIC (Staphylococcus aureus [4]) was > 100 µg/mL and the MIC (Staphylococcus aureus [5]) was > 100 µg/mL. For the same molecule, the MIC (Escherichia coli [6]) was > 100 µg/mL.
In the case of `NNC(=O)c1ccncc1` [ISONIAZID], the MIC [1] is reported as 0.04 µg/mL (≈ 0.292 µM), the MIC [2] is reported as 0.04 µg/mL (≈ 0.292 µM) and the MIC [3] is reported as 1.56 µg/mL (≈ 11.4 µM). For the same molecule, the MIC (Mycobacterium avium) was 3.13 µg/mL (≈ 22.8 µM), the MIC (Staphylococcus aureus [4]) was > 100 µg/mL and the MIC (Staphylococcus aureus [5]) was > 100 µg/mL. The MIC (Escherichia coli [6]) was > 100 µg/mL.
In the case of `CC1(C)S[C@@H]2[C@H](NC(=O)Cc3ccccc3)C(=O)N2[C@H]1C(=O)O` [PENICILLIN G], the MIC [1] is reported as 500 µg/mL (≈ 1500 µM), the MIC [2] is reported as 500 µg/mL (≈ 1500 µM) and the MIC (Staphylococcus aureus [4]) is reported as 31.3 µg/mL (≈ 93.6 µM). For the same molecule, the MIC (Staphylococcus aureus [5]) was > 500 µg/mL and the MIC (Escherichia coli [6]) was 25 µg/mL (≈ 74.8 µM).
`CN(C)C(=S)S[C@@H]1O[C@H](CO)[C@@H](O)[C@H](O)[C@H]1N` showed an MIC [1] of 50 µg/mL (≈ 177 µM).
Molecule `CN[C@@H]1[C@H](O[C@H]2[C@H](O[C@H]3[C@H](O)[C@@H](O)[C@H](N=C(N)N)[C@@H](O)[C@@H]3N=C(N)N)O[C@@H](C)[C@]2(O)C=O)O[C@@H](CO)[C@H](O)[C@H]1O` [STREPTOMYCIN] has an MIC [1] of 0.39 µg/mL (≈ 0.671 µM), an MIC [2] of 0.2 µg/mL (≈ 0.344 µM) and an MIC [3] of 1.56 µg/mL (≈ 2.68 µM). The MIC (Mycobacterium avium) was 3.13 µg/mL (≈ 5.38 µM), the MIC (Staphylococcus aureus [4]) was 50 µg/mL (≈ 86 µM) and the MIC (Staphylococcus aureus [5]) was > 100 µg/mL. The MIC (Escherichia coli [6]) was 50 µg/mL (≈ 86 µM).
For `CC(=O)N[C@@H]1[C@@H](O)[C@H](O)[C@@H](CO)O[C@H]1SC(=S)N(C)C`, the MIC [1] was 25 µg/mL (≈ 77.1 µM), the MIC [2] was 31.3 µg/mL (≈ 96.5 µM) and the MIC [3] was > 100 µg/mL. For the same molecule, the MIC (Mycobacterium avium) was > 100 µg/mL, the MIC (Staphylococcus aureus [4]) was > 100 µg/mL and the MIC (Staphylococcus aureus [5]) was > 100 µg/mL. For the same molecule, the MIC (Escherichia coli [6]) was > 100 µg/mL.
